Laboratory results taken from PMC10763849 (Journal of Enzyme Inhibition and Medicinal Chemistry, 2023).

Test system: HCT116 (KRAS(mut)/p53(wt)) cells xenograft
Test: In vivo anti-tumour activity, HCT116 xenograft
Set-up: species or system BALB/c nude mice
Conditions: i.p. 10 mg/kg, every 3 d, five times; for body weight changes: BALB/c nude mice; for tumour volume compared with the vehicle group: HCT116 xenograft
Summary of the method: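 Six-week-old BALB/c nude mice received 1 × 10^7 HCT116 cells in 200 µL subcutaneously in the right flank. At 80–120 mm3, mice were randomised into four groups of 5. They were dosed i.p. in PBS pH 7.4 (0.2 ml) every 3 days ×5: vehicle or test compound at 1, 10 or 20 mg/kg; a second study used 10 mg/kg with reference inhibitors. Tumour volume was (min² × max)/2, with body weight recorded; mean ± SD.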

Row | Structure (SMILES) | body weight changes | tumour volume compared with the vehicle group
1 | O=C(CCCCCCC(=O)Nc1ccccc1)NO [SAHA, Vorinostat] | stable trend | smaller than that of the vehicle group
2 | CN1CCN(Cc2ccc(Nc3ncc(Cl)c(Nc4ccccc4S(=O)(=O)N(C)C)n3)cc2)CC1 [TP0903] | stable trend | smaller than that of the vehicle group
